Measured values published in ChEMBL document CHEMBL3085764, “Azole-carbodithioate hybrids as vaginal anti-Candida contraceptive agents: design, synthesis and docking studies” (Eur J Med Chem, 2013).
Converted amounts (≈) assume the structure as drawn.

Legend:
[1] = Spermicidal activity in human semen assessed as sperm immobilization at 0.1 % w/v up to 30 seconds by phase contrast microscopy; assay type: functional
[2] = Growth inhibition of Lactobacillus acidophilus after 72 hrs by colony counting method
How it was run: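 Rogosa SL agar plates (7.5%, 0.132% acetic acid), with or without compound, inoculated with L. acidophilus (~70 […]/10 cm²). Incubated 72 h at 37 °C in 5% CO2/95% air. Colony number and size recorded. Value = average colony size (% of control) × colony number / 100.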

HeLa = test: Cytotoxicity against human HeLa cells after 5 hrs by LDH assay
[3] = Spermicidal activity in human semen assessed as sperm immobilization at 1.0 % w/v up to 30 seconds by phase contrast microscopy; assay type: functional
Escherichia coli = test: Antibacterial activity against Escherichia coli ATCC 9637 after 48 hrs by broth microdilution technique; assay type: functional; settings: ATCC 9637, 48 h
How it was run: (§1)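 Broth microdilution following NCCLS guidelines in Mueller Hinton broth. Inoculum held at 1-5 × 10^3 cfu/mL. Plates incubated at 35 °C in a moist, dark chamber for 48 h. MIC and IC50 read spectrophotometrically at 492 nm.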

Candida albicans [4] = test: Antifungal activity against Candida albicans ATCC 10231 after 48 hrs by broth microdilution technique; assay type: functional, organism-based; settings: ATCC 10231, 48 h
How it was run: (§2)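 MIC by broth microdilution following NCCLS guidelines, in RPMI 1640 buffered with MOPS. Starting inoculum 1-5 × 10^3 CFU/mL. Plates incubated at 35 °C. MIC and IC50 read spectrophotometrically at 492 nm after 48 h.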

Candida albicans [5] = test: Antifungal activity against Candida albicans MTCC 183 after 48 hrs by broth microdilution technique; assay type: functional, organism-based; settings: MTCC 183, 48 h; how it was run: as §2
Candida albicans [6] = test: Antifungal activity against Candida albicans clinical isolate after 48 hrs by broth microdilution technique; assay type: functional, organism-based; how it was run: as §2
Staphylococcus aureus = test: Antibacterial activity against Staphylococcus aureus ATCC 25923 after 48 hrs by broth microdilution technique; assay type: functional; settings: ATCC 25923, 48 h; how it was run: as §1
Pseudomonas aeruginosa = test: Antibacterial activity against Pseudomonas aeruginosa ATCC BAA-427 after 48 hrs by broth microdilution technique; assay type: functional; settings: ATCC BAA-427, 48 h; how it was run: as §1
Candida albicans [7] = test: Antifungal activity against Candida albicans after 48 hrs by broth microdilution technique; assay type: functional, organism-based; how it was run: as §2
Candida parapsilosis = test: Antifungal activity against Candida parapsilosis ATCC 22019 after 48 hrs by broth microdilution technique; assay type: functional, organism-based; settings: Lodderomyces parapsilosis, ATCC 22019, 48 h; how it was run: as §2
[8] = tested on: Trichophyton mentagrophytes; test: Antifungal activity against Trichophyton mentagrophytes after 48 hrs by broth microdilution technique; assay type: functional, organism-based; how it was run: as §2
Sporothrix schenckii = test: Antifungal activity against Sporothrix schenckii after 48 hrs by broth microdilution technique; assay type: functional, organism-based; how it was run: as §2
Trichomonas vaginalis = test: Trichomonacidal activity against Trichomonas vaginalis after 48 hrs by trypan blue exclusion assay; assay type: functional; settings: read-out: MEC
How it was run: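 T. vaginalis in log phase, grown in TYM with 10% FCS, vitamin mixture and penicillin/streptomycin at 37 °C. DMSO stocks ([…]) serially diluted in TYM down to 0.1 µg/mL; DMSO/TYM vehicle controls. 5 × 10^4 trophozoites added and incubated anaerobically at 37 °C. Viability checked by trypan blue from 3 to 48 h. MIC = lowest concentration killing all cells by 48 h. Three repeats.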

Klebsiella pneumoniae = test: Antibacterial activity against Klebsiella pneumoniae after 48 hrs by broth microdilution technique; assay type: functional; how it was run: as §1
Candida albicans [9] = test: Antifungal activity against Candida albicans clinical isolate CDRI after 48 hrs by broth microdilution technique; assay type: functional, organism-based; how it was run: as §2
Cryptococcus neoformans = test: Antifungal activity against Cryptococcus neoformans after 48 hrs by broth microdilution technique; assay type: functional, organism-based; how it was run: as §2
Aspergillus fumigatus = test: Antifungal activity against Aspergillus fumigatus after 48 hrs by broth microdilution technique; assay type: functional, organism-based; how it was run: as §2

SMILES	Activity [1] [%]	IC50 [2] [µg/mL]	IC50 (HeLa) [µg/mL]	Activity [3] [%]	MIC (Escherichia coli) [µg/mL]	IC50 (Candida albicans [4]) [µg/mL]	IC50 (Candida albicans [5]) [µg/mL]	IC50 (Candida albicans [6]) [µg/mL]	MIC (Staphylococcus aureus) [µg/mL]	MIC (Pseudomonas aeruginosa) [µg/mL]	IC50 (Candida albicans [7]) [µg/mL]	IC50 (Candida parapsilosis) [µg/mL]	IC50 [8] [µg/mL]	IC50 (Sporothrix schenckii) [µg/mL]	minimal effective concentration (Trichomonas vaginalis) [µg/mL]	MIC (Klebsiella pneumoniae) [µg/mL]	IC50 (Candida albicans [9]) [µg/mL]	IC50 (Cryptococcus neoformans) [µg/mL]	IC50 (Aspergillus fumigatus) [µg/mL]
CCCCSC(=S)n1ccnc1	80	45.64 (≈ 228 µM)	48.7 (≈ 243 µM)	100	≥ 50	3.5 (≈ 17.5 µM)	5.41 (≈ 27 µM)	1.53 (≈ 7.64 µM)	≥ 50	≥ 50	1.29 (≈ 6.44 µM)	1.94 (≈ 9.68 µM)	> 50	> 50	> 200	≥ 50	6.17 (≈ 30.8 µM)	3.79 (≈ 18.9 µM)	–
C=CCSC(=S)n1ccnc1C	0	–	–	100	≥ 50	4.53 (≈ 22.8 µM)	3.61 (≈ 18.2 µM)	2.1 (≈ 10.6 µM)	≥ 50	≥ 50	2.21 (≈ 11.1 µM)	10.2 (≈ 51.2 µM)	> 50	1.5 (≈ 7.56 µM)	> 200	≥ 50	7.26 (≈ 36.6 µM)	3.35 (≈ 16.9 µM)	18.1 (≈ 91.3 µM)
CCCCSC(=S)n1ccnc1C	0	220 (≈ 1030 µM)	85.5 (≈ 399 µM)	100	≥ 50	5.09 (≈ 23.7 µM)	4.69 (≈ 21.9 µM)	2.12 (≈ 9.89 µM)	≥ 50	≥ 50	1.34 (≈ 6.25 µM)	> 50	2.02 (≈ 9.42 µM)	5.71 (≈ 26.6 µM)	> 200	≥ 50	7.64 (≈ 35.6 µM)	5.57 (≈ 26 µM)	23.8 (≈ 111 µM)
CCCCCCCCSC(=S)n1ccnc1C	100	–	–	100	≥ 50	> 50	> 50	> 50	≥ 50	≥ 50	7.21 (≈ 26.7 µM)	> 50	> 50	4.47 (≈ 16.5 µM)	> 200	≥ 50	19 (≈ 70.4 µM)	> 50	> 50
CCCCCCCCCCCCCCCCSC(=S)n1ccnc1C	0	–	–	95	≥ 50	> 50	> 50	> 50	≥ 50	≥ 50	> 50	> 50	7.07 (≈ 18.5 µM)	> 50	> 200	≥ 50	> 50	> 50	> 50
CSC(=S)n1cncn1	0	39.54 (≈ 248 µM)	53.7 (≈ 337 µM)	100	≥ 50	38 (≈ 239 µM)	31.2 (≈ 196 µM)	> 50	≥ 50	≥ 50	1.43 (≈ 8.98 µM)	> 50	> 50	4.34 (≈ 27.3 µM)	> 200	≥ 50	> 50	> 50	> 50
C=CCSC(=S)n1cncn1	0	–	–	100	≥ 50	> 50	> 50	> 50	≥ 50	≥ 50	2.53 (≈ 13.7 µM)	> 50	> 50	5.78 (≈ 31.2 µM)	> 200	≥ 50	45.5 (≈ 246 µM)	> 50	> 50
CCCCSC(=S)n1cnc2ccccc21	0	–	–	100	≥ 50	> 50	21.8 (≈ 87.1 µM)	> 50	≥ 50	≥ 50	6.39 (≈ 25.5 µM)	> 50	1.4 (≈ 5.59 µM)	> 50	> 200	≥ 50	37.4 (≈ 149 µM)	> 50	> 50
CCCCCCCCSC(=S)n1cnc2ccccc21	0	–	–	95	≥ 50	> 50	> 50	> 50	≥ 50	≥ 50	> 50	> 50	> 50	> 50	> 200	≥ 50	> 50	> 50	> 50
CCCCCCCCCc1ccc(OCCOCCOCCOCCOCCOCCOCCOCCOCCO)cc1 [NONOXYNOL 9]	100	21 (≈ 34 µM)	37 (≈ 60 µM)	100	–	–	–	–	–	–	–	–	–	–	37.4	–	–	–	–
